INS-1E rescue = rescue of cytokine-induced death in INS-1E beta cells; INS-1E cytokine-induced death, ATP luminescence, 48 h; normalised: neutral wells 0, positive control 100; AID 488910; 0.1% of 20,000 active; protection from cytokine-induced ATP loss, % at 10 µM;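 active means mean replicate protection from cytokine-induced ATP loss at least 50% and at least 75% of replicates each reaching 50%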
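assay system = INS-1E rat insulinoma cells | amount = 8000 cells per well | medium = phenol-red-free RPMI with 5% fetal bovine serum | doses = one compound concentration, pin transfer | timing = 48 h cytokine plus compound treatment, 10 min reagent incubation | also added = IL-1β, TNF-α and IFN-γ cytokine mix | signal = CellTiter-Glo luminescence measuring cellular ATP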
T cruzi HTS = inhibitors of intracellular Trypanosoma cruzi; intracellular Trypanosoma cruzi in host cells, plate reader; activity score (inhibition), % at 5.01 µM; 4.9% of 22,000 active; in the data active means activity score above about 55%;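 further: parasites and compound incubated about four days before reading; 0% = median of neutral control wells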
A1 apoptosis 2 = blocks A1, raising caspase activity; MEF A1-2A-BIM cells, caspase-Glo luminescence, 3 h; percent of clofoctol response, DMSO zero; caspase activation, % (no concentration beside the values); 24,000 tested, under 10 active; AID 2465; in the data active means caspase activation above about 5.9%
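Material: A1-2A-BIM-expressing MEF cells. Buffer or medium: RPMI-1640 plus 10% FBS. Incubation: cells settled overnight, compound exposure 3 h at 37 °C, 5% CO2. Signal: Caspase-Glo 3/7 luminescence, 1 h at room temperature.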
Numbers without * were called inactive; . = not tested or not shown. The full list was thinned out, with hits kept by preference.

SMILES	INS-1E rescue	T cruzi HTS	A1 apoptosis 2
C[C@@H]1CCCCO[C@H](CN(C)S(=O)(=O)c2ccccc2)[C@@H](C)CN([C@H](C)CO)C(=O)c2cc(NC(=O)Nc3ccc(C(F)(F)F)cc3)ccc2O1	-17.9	63.9*	0.0
COCCOC(=O)N1C(=O)[C@@]2(c3cc(C#CCC(C(=O)OC)C(=O)OC)ccc31)[C@H](C(N)=O)[C@H]1C(=O)O[C@H](c3ccccc3)[C@H](c3ccccc3)N1[C@@H]2c1ccccc1OCCO	.	.	1.3
Cc1ccc(S(=O)(=O)Nc2ccc3c(c2)CC(=O)N([C@@H](C)CO)C[C@@H](C)[C@@H](CN(C)S(=O)(=O)c2cccs2)O3)cc1	-0.5	37.7	.
CC1=C(C/C=N/NC(=O)c2cccc(C(=O)NO)c2)C(C)(C)CCC1	-5.4	5.1	-0.5
C[C@@H]1CCCCO[C@H](CN(C)S(=O)(=O)c2ccccc2)[C@@H](C)CN([C@@H](C)CO)C(=O)c2cc(NC(=O)Nc3ccc(C(F)(F)F)cc3)ccc2O1	.	.	0.8
C[C@@H]1CN([C@@H](C)CO)C(=O)c2cc(NC(=O)Cc3cn(C)c4ccccc34)ccc2O[C@@H]1CN(C)Cc1ccc(Cl)c(Cl)c1	-32.6	10.6	-1.0
CCCCCCC/C=N/NC(=O)CCCCCCC(=O)OC	6.4	-16.0	0.9
C[C@H](CO)N1C[C@H](C)[C@H](CN(C)S(=O)(=O)c2cccs2)Oc2c(NC(=O)c3cnccn3)cccc2C1=O	0.3	68.7*	.
C[C@@H]1CN([C@H](C)CO)C(=O)c2cccc(NC(=O)Nc3ccc4c(c3)OCO4)c2O[C@@H]1CN(C)Cc1ccc(Cl)c(Cl)c1	-20.6	-0.6	.
COc1ccc(S(=O)(=O)N(C)C[C@@H]2Oc3c(NC(=O)c4nc5ccccc5s4)cccc3C(=O)N([C@H](C)CO)C[C@H]2C)cc1	-36.5	44.3	-0.3
C[C@@H]1CN([C@@H](C)CO)C(=O)Cc2cc(NC(=O)Cc3ccccc3)ccc2O[C@@H]1CN(C)Cc1ccc(Cl)c(Cl)c1	-37.5	65.9*	0.4
COCCOC(=O)N1C(=O)[C@@]2(c3cc(C#CC4(O)CCCCCC4)ccc31)[C@H](C(=O)NC[C@H](O)c1ccccc1)[C@H]1C(=O)O[C@H](c3ccccc3)[C@H](c3ccccc3)N1[C@@H]2c1ccccc1OCCO	.	.	-0.3
O=C(O)CCCCCCC(=O)N/N=C/c1cccc(Br)c1	14.3	-4.9	1.4
Cc1noc(C)c1S(=O)(=O)Nc1ccc2c(c1)CC(=O)N([C@H](C)CO)C[C@@H](C)[C@H](CN(C)Cc1ccc(C(=O)Nc3ccccc3N)cc1)O2	-2.1	27.5	-0.5
C=CCOC(=O)[C@H]1[C@@H]2C(=O)O[C@@H](c3ccccc3)[C@@H](c3ccccc3)N2[C@@H](c2ccc(OCCOC(=O)[C@H]3C[C@H]4C(=O)N[C@@H](CCCCNC(C)=O)C(=O)N4[C@H]3c3cccc(OCCO)c3)cc2)[C@]12C(=O)Nc1ccccc12	.	.	0.5
O=C1O[C@H](c2ccccc2)[C@H](c2ccccc2)N2[C@H]1[C@@H](C(=O)N1CCCCCCC1)[C@]1(C(=O)Nc3ccc(C#CCCO)cc31)[C@H]2c1ccccc1OCCO	.	.	0.3
COc1ccc(/C=N/NC(=O)CCCCCCC(=O)O)c(O)c1	13.6	-18.3	.
C[C@H]1CN([C@@H](C)CO)C(=O)c2cccc(NC(=O)c3ccncc3)c2O[C@H]1CN(C)Cc1ccc(C(F)(F)F)cc1	1.8	83.7*	0.1
C[C@@H]1CN([C@H](C)CO)C(=O)c2cc(NC(=O)Nc3ccc(C(F)(F)F)cc3)ccc2O[C@H]1CN(C)S(=O)(=O)c1ccccc1	-36.8	70.4*	-0.6
C[C@H](CO)N1C[C@H](C)[C@@H](CN(C)C(=O)Nc2cccc3ccccc23)Oc2ccc(NC(=O)Cc3ccccc3)cc2C1=O	-2.3	6.1	.
C[C@H]1CN([C@@H](C)CO)C(=O)c2cccc(NC(=O)c3nc4ccccc4s3)c2O[C@H]1CN(C)Cc1ccccc1	-17.2	12.2	.
C[C@H](CO)N1C[C@H](C)[C@@H](CN(C)Cc2ccc(Oc3ccccc3)cc2)Oc2ccc(NC(=O)Nc3ccc(C(F)(F)F)cc3)cc2C1=O	-22.3	-4.4	0.2
C[C@H](CO)N1C[C@H](C)[C@H](CN(C)S(=O)(=O)c2ccc(F)cc2)Oc2ncc(-c3cccc(F)c3)cc2C1=O	.	27.6	0.2
C[C@@H]1CN([C@@H](C)CO)C(=O)Cc2cc(NC(=O)Nc3ccc(C(F)(F)F)cc3)ccc2O[C@@H]1CN(C)Cc1ccc(Cl)c(Cl)c1	-36.6	56.5*	.
C[C@H](CO)N1C[C@H](C)[C@H](CN(C)Cc2ccc(-c3ccccc3)cc2)Oc2c(NC(=O)c3nc4ccccc4s3)cccc2C1=O	-42.5	60.0*	.
C=CCNC(=O)[C@H]1[C@@H]2C(=O)O[C@@H](c3ccccc3)[C@@H](c3ccccc3)N2[C@@H](c2ccc(O)cc2)[C@]12C(=O)Nc1ccc(C#CCC(C(=O)OC)C(=O)OC)cc12	.	.	0.6
C[C@H]1CN([C@@H](C)CO)C(=O)Cc2cc(NS(=O)(=O)c3ccc(F)cc3)ccc2O[C@H]1CN(C)Cc1ccc(Cl)c(Cl)c1	-15.3	40.2	.
COC(=O)C(CC#Cc1ccc2c(c1)[C@]1(C(=O)N2)[C@H](c2ccc(OCCO)cc2)N2[C@H](c3ccccc3)[C@H](c3ccccc3)OC(=O)[C@H]2[C@@H]1C(N)=O)C(=O)OC	.	.	-0.5
C[C@@H]1CN([C@@H](C)CO)C(=O)c2cccc(NC(=O)c3nc4ccccc4s3)c2O[C@H]1CN(C)CC1CCCCC1	-60.5	44.0	-0.9

High-throughput results: PubChem BioAssay, Broad Institute
